Published values gathered from unrelated publications.
Each line is one published result; the experiments were not run side by side.
Organism: Candida albicans
Read-out: microbial growth

SMILES | test | system | setting | MIC
N=C(N)NCc1ccc(NC(=O)C23CCC(C(=O)Nc4ccc(C5=CCN(C(=N)N)CC5)cc4)(CC2)CC3)cc1 | broth dilution | – | 48 h, clinical isolate | 0.2 µg/mL
CC(=O)NCN1N=C(C)C(=NNn2c(-c3ccccc3)nc3ccccc3c2=O)C1=O | broth dilution | – | – | 120 µM
CCOC(=O)c1nc2ccccc2c(=O)n1Cc1cn(-c2ccc(C)cc2)nn1 | broth dilution | ATCC90028 | – | 250 µg/mL
O=C(CCCCCCCC[P+](c1ccccc1)(c1ccccc1)c1ccccc1)Nc1ccc(O)c(O)c1.[Br-] | broth dilution | ATCC90028 | 24 h | > 32 µg/mL
NOCC(=O)O | – | SC5314 | – | 1000 µg/mL
COc1cc(-c2ccccc2)cc(C(C)C#Cc2c(C)nc(N)nc2N)c1 (racemic) | resazurin | – | – | 250 µM
OC(Cn1cncn1)(Cn1cncn1)c1ccc(F)cc1F | broth dilution | ATCC90028 | 24 h | 0.125 µg/mL
CC1=NN(CNc2ccc(C(=O)O)cc2)C(=O)C1=NNn1c(-c2ccccc2)nc2ccccc2c1=O | broth dilution | – | – | 50.5 µM
O=C(Cc1ccc(O)c(O)c1)NCCCCCCCC[P+](c1ccccc1)(c1ccccc1)c1ccccc1.[Br-] | broth dilution | ATCC90028 | 24 h | > 32 µg/mL
CCOC(=O)CON | – | SC5314 | – | 32 µg/mL
CC1=NN(CNc2c(O)c(S(=O)(=O)O)cc3ccccc23)C(=O)C1=NNn1c(-c2ccccc2)nc2ccccc2c1=O | broth dilution | – | – | 41.8 µM
O=C(CCc1ccc(O)c(O)c1)NCCCCCCCC[P+](c1ccccc1)(c1ccccc1)c1ccccc1.[Br-] | broth dilution | ATCC90028 | 24 h | > 32 µg/mL
CC1=NN(CNc2ccccc2[N+](=O)[O-])C(=O)C1=NNn1c(-c2ccccc2)nc2ccccc2c1=O | broth dilution | – | – | 50.4 µM
C[C@@H]1[C@H](O)[C@@H](C)/C=C/C=C/C=C/C=C/C=C/C=C/C=C/[C@H](O[C@@H]2O[C@H](C)[C@@H](O)[C@H](N)[C@@H]2O)C[C@@H]2O[C@](O)(C[C@@H](O)C[C@@H](O)[C@H](O)CC[C@@H](O)C[C@@H](O)CC(=O)O[C@H]1C)C[C@H](O)[C@H]2C(=O)O | – | ATCC90028 | – | 0.63 µg/mL
CC[C@@H]([C@H](C)O)n1ncn(-c2ccc(N3CCN(c4ccc(OC[C@@H]5CO[C@@](Cn6cncn6)(c6ccc(F)cc6F)C5)cc4)CC3)cc2)c1=O | – | ATCC10231 | 72 h | < 0.3 µM
O=C1NN=C(N=Cc2ccc(O)cc2O)C1=NNn1c(-c2ccccc2)nc2ccccc2c1=O | broth dilution | – | – | 53.5 µM
